Measured values of several laboratories.
Compare with care: the assays were run in different laboratories.
Target: Sodium-dependent noradrenaline transporter (SLC6A2, Homo sapiens, UniProt P23975)

Clc1ccc(C(c2ccc(Cl)cc2)c2nnnn2CCCCN2CCC(Cc3ccccc3)CC2)cc1  IC50 (transporter uptake; inhibitor): 469 nM
O[C@@H]1[C@H](O)[C@@H]2C[C@@H]2[C@H]1n1cnc2c(NCCc3ccccc3)nc(C#Cc3ccccc3)nc21  Ki (ligand displacement; radioligand): 2800 nM
CCN(CC)c1ccc(C2Nc3ccc(C(=O)c4ccccc4)cc3NC3=C2C(=O)CC(C)(C)C3)cc1 (stereo not drawn)  Ki (cell-free assay; radioligand): 4860 nM
Clc1ccc(C(c2ccccc2)c2nnnn2CCCCN2CCC(CCc3ccccc3)CC2)cc1 (stereo not drawn)  IC50 (transporter uptake; inhibitor): 424 nM
OCCCN1CC[C@@H]2C[C@H]1c1cc(-c3ccc(C(F)(F)F)cc3)ccc12  Ki (ligand displacement; radioligand): 405 nM
CCOC(=O)[C@@]12C[C@@H]1[C@@H](n1ccc3c(NC)nc(C#Cc4ccc(Cl)s4)nc31)[C@H](O)[C@@H]2O  IC50 (transporter uptake; inhibitor; radiometric): > 10000 nM
Clc1ccc(CC2CCN(CCCCn3nnnc3C(c3ccccc3)c3ccccc3)CC2)cc1Cl  IC50 (transporter uptake; inhibitor): 724 nM
CCn1c(-c2nc3cc(C(=O)N4CCC[C@@H](N)C4)cc(OC)c3n2C)cc2cccnc21  IC50 (transporter uptake; inhibitor): 31600 nM
CCC(C)C(=O)[C@]12C(=O)[C@](CC=C(C)C)(C[C@H](CC=C(C)C)[C@@]1(C)CCC=C(C)C)C(=O)C(CC=C(C)C)=C2O (stereo partly drawn)  Ki (ligand displacement; radioligand; cell membranes): 7320 nM
CNc1nc(C#Cc2ccc(Cl)s2)nc2c1ncn2[C@H]1[C@H](O)[C@H](O)[C@]2(C(=O)OC)C[C@H]12  Ki (ligand displacement; radioligand; cell membranes): > 10000 nM
Clc1ccc(C(c2ccccc2)c2nnnn2CCCN2CCC(Cc3ccccc3)CC2)cc1 (stereo not drawn)  IC50 (transporter uptake; inhibitor): 174 nM
CCOC(=O)[C@@]12C[C@@H]1[C@@H](n1cnc3c(NC)nc(C#Cc4ccc(Cl)s4)nc31)[C@H](O)[C@@H]2O  Ki (ligand displacement; radioligand; cell membranes): > 8400 nM
CNC(=O)[C@@]12C[C@@H]1[C@@H](n1cnc3c(NCc4cccc(Cl)c4)nc(C#Cc4ccccc4)nc31)[C@H](O)[C@@H]2O  Ki (ligand displacement; radioligand): 3160 nM
CCCCN1CCC(COC(=O)c2ccc(N)c(OCF)c2)CC1  Ki (cell-free assay; radioligand): 1400 nM
CCn1c(-c2nc3ccc(C(=O)N4CCCC(N)C4)cc3n2C)cc2ccccc21 (stereo not drawn)  IC50 (transporter uptake; inhibitor): 39800 nM
